In assay [1] the target is T1, Acetylcholinesterase (Homo sapiens, UniProt P22303). The assay can be described thus: Inhibition of human erythrocyte AChE using acetylthiocholine as substrate measured after 5 mins by Ellman's method. (Ellman's reagent forms a yellow product with free thiols.)
Assay [2] has as its target T2, Cholinesterase (Homo sapiens, UniProt P06276). The assay can be described thus: Inhibition of human plasma BuChE using butyrylthiocholine as substrate measured after 5 mins by Ellman's method.
Assay [3] is filed under the species Homo sapiens. The assay can be described thus: Selectivity ratio of IC50 for human erythrocyte AChE to IC50 for human plasma BuChE. Put shortly:
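Ellman assay used cholinesterases from human blood. Inhibitor at five concentrations was pre-incubated 5 min at 37 °C in phosphate buffer pH 8 with DTNB (3.5 mM stock) and acetylthiocholine iodide substrate (7 mM stock). The reaction was started with enzyme and read as absorbance increase at 412 nm. Each run was done twice. The ratio is derived from the AChE and BuChE IC50 values.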

The target in assay [4] is T2, Cholinesterase. The experiment in a line: Non competitive inhibition of human plasma BuChE using varying levels of butyrylthiocholine iodide as substrate by Lineweaver-Burk plot analysis.
The target in assay [5] is T1, Acetylcholinesterase. The experiment in a line: Mixed type inhibition of human erythrocyte AChE using varying levels of acetylthiocholine iodide as substrate by Lineweaver-Burk plot analysis.
Assay [6] has as its system MCF7. The assay can be described thus: Cytotoxicity against human MCF7 cells after 48 hrs by MTT assay. In kind it is ADME, cell-based. Particulars: MCF7, 48 h. For orientation: Tetrazolium assays rely on reduction of a dye to a coloured formazan, in cell work by metabolically active cells.
Assay [7] deals with SH-SY5Y. The experiment in a line: Cytotoxicity against human SH-SY5Y cells measured after 48 hrs by MTT assay. The format is ADME, cell-based.
For assay [8], the system named is HFF. The assay can be described thus: Cytotoxicity against HFF cells assessed as reduction in cell viability incubated for 48 hrs by MTT assay. Particulars: Homo sapiens. The format is ADME, cell-based.
For assay [9], the system named is PC-12. The assay can be described thus: Protection against amyloid beta (1 to 42)-induced toxicity in rat PC-12 cells assessed as increase in cell viability measured after 24 hrs by transmission electron microscopy. In kind it is functional, cell-based. Put shortly: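 PC12 cells incubated with 5 μM Aβ(1-42), with or without compound at 1 or 10 μM, at 37 °C for 24 h. Cell morphology and viability were compared by transmission electron microscopy.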

The subject of assay [10] is PC-12. The assay can be described thus: Antioxidant activity in amyloid beta (1 to 42)-induced oxidative stress in rat PC-12 cells assessed as reduction in ROS formation by measuring apoptotic index at 1 uM measured after 24 hrs by DAPI staining based TUNEL assay (reference value: 60 +/- 10). In kind it is functional.
The subject of assay [11] is PC-12. The experiment in a line: Antioxidant activity in amyloid beta (1 to 42)-induced oxidative stress in rat PC-12 cells assessed as reduction in ROS formation by measuring apoptotic index at 10 uM measured after 24 hrs by DAPI staining based TUNEL assay (reference value: 60 +/- 10). In kind it is functional.
For assay [12], the system named is PC-12. The experiment in a line: Antioxidant activity in amyloid beta (1 to 42)-induced oxidative stress in rat PC-12 cells assessed as reduction in ROS formation by measuring DCF fluorescence intensity at 1 uM measured after 24 hrs by DCFH-DA staining based fluorescence spectrophotometric assay (reference value: 51 +/- 11). The format is functional.
In assay [13] the test system is PC-12. The experiment in a line: Antioxidant activity in amyloid beta (1 to 42)-induced oxidative stress in rat PC-12 cells assessed as reduction in ROS formation by measuring DCF fluorescence intensity at 10 uM measured after 24 hrs by DCFH-DA staining based fluorescence spectrophotometric assay (reference value: 51 +/- 11). In kind it is functional.
Assay [14] concerns PC-12. The assay can be described thus: Antioxidant activity in amyloid beta (1 to 42)-induced oxidative stress in rat PC-12 cells assessed as reduction in ROS formation measured after 24 hrs by DCFH-DA staining based fluorescence spectrophotometric assay. In kind it is functional, cell-based. Put shortly: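 Intracellular ROS: PC12 cells given 5 μM Aβ(1-42) with or without compound (1 or 10 μM), then loaded with 10 μM DCFH-DA for 5 min at room temperature. DCF fluorescence read at ex 485/em 530 nm, with DAPI counterstain (ex 358/em 461) for microscopy.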

The subject of assay [15] is PC-12. The assay can be described thus: Antioxidant activity in amyloid beta (1 to 42)-induced oxidative stress in rat PC-12 cells assessed as reduction in ROS formation measured after 24 hrs by DAPI staining based TUNEL assay. The format is functional, cell-based. Put shortly: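 Aβ(1-42) (5 μM) treated PC12 cells, with compound at 1 or 10 μM, fixed in 4% paraformaldehyde (1 h), blocked with […], then permeabilized with 0.1% Triton X-100/0.1% sodium citrate on ice. TUNEL reaction 60 min at 37 °C, DAPI nuclear counterstain, imaged by fluorescence/confocal microscopy.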

Assay [16] deals with PC-12. The assay can be described thus: Cytoprotective activity against amyloid beta (1 to 42)-induced toxicity in rat PC-12 cells assessed as decrease in MDA level measured after 8 hrs by TBARS assay. The format is functional, cell-based. Put shortly: (§1)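 Cells seeded in six-well plates, exposed to 5 μM Aβ(1-42) with or without compound (1 or 10 μM) for 8 h. They were collected and sonicated on ice, then lysed with SDS. TBA reagent added and heated at 95 °C for 45-60 min. MDA read by TBARS absorbance at 535 nm.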

Assay [17] relates to PC-12. The experiment in a line: Cytoprotective activity against amyloid beta (1 to 42)-induced toxicity in rat PC-12 cells assessed as decrease in MDA level at 1 to 10 uM measured after 8 hrs by TBARS assay relative to control. The format is functional. Particulars: dose 1-10 µM. The arrangement: scale not given: the % may be the effect or the level left. Put shortly: as §1

The subject of assay [18] is PC-12. The assay can be described thus: Cytoprotective activity against amyloid beta (1 to 42)-induced toxicity in rat PC-12 cells assessed as decrease in LDH level by spectrophotometric assay. The format is functional, cell-based. Put shortly:
(§2)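 PC12 cells exposed to 5 μM Aβ(1-42) in serum-free DMEM 24 h at 37 °C, then compound (1 or 10 μM) added for 24 h. LDH in culture medium measured as rate of NADH oxidation (pyruvate→lactate), read as absorbance decrease at 340 nm. Expressed as leakage into medium relative to total LDH.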

The subject of assay [19] is PC-12. The assay can be described thus: Cytoprotective activity against amyloid beta (1 to 42)-induced toxicity in rat PC-12 cells assessed as decrease in LDH level at 1 uM by spectrophotometric assay relative to control. The format is functional. The arrangement: scale not given: the % may be the effect or the level left. Put shortly: as §2
In assay [20] the test system is PC-12. The assay can be described thus: Cytoprotective activity against amyloid beta (1 to 42)-induced toxicity in rat PC-12 cells assessed as decrease in LDH level at 10 uM by spectrophotometric assay relative to control. The format is functional. Details: scale not given: the % may be the effect or the level left. Put shortly:
as §2

The test system of assay [21] is PC-12. The assay can be described thus: Antioxidant activity in amyloid beta (1 to 42)-induced oxidative stress in rat PC-12 cells assessed as increase in TAC level at 1 to 10 uM in presence of ABTS by spectrophotometric assay. In kind it is functional, cell-based. Particulars: dose 1-10 µM. Put shortly: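 Total antioxidant capacity measured with the ABTS/myoglobin method: 10 mM PBS pH 7.2, myoglobin, ABTS (300 μM final) and diluted sample or Trolox held 3 min at 25 °C. The reaction was started and absorbance read at 450 nm for 5 min at 25 °C. Cells were treated with 5 μM Aβ(1-42) with or without compound.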

Assay [22] concerns PC-12. The experiment in a line: Antiinflammatory activity in amyloid beta (1 to 42)-induced cytokine production in rat PC-12 cells assessed as decrease in IL-1beta mRNA level by SYBR green dye based RT-PCR analysis. In kind it is functional, cell-based. Put shortly: (§3)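 PC12 cells (7-day cultures, DMEM with 7% FBS, 7% horse serum) exposed to 5 μM Aβ(1-42) in serum-free DMEM for 24 h at 37 °C, 5% CO2, then compound at 1 or 10 μM for 24 h. Total RNA isolated, reverse transcribed, and IL-1β and TNF-α mRNA quantified by SYBR Green real-time PCR; 2^-ΔΔCT method relative to β-actin.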

In assay [23] the test system is PC-12. The assay can be described thus: Antiinflammatory activity in amyloid beta (1 to 42)-induced cytokine production in rat PC-12 cells assessed as decrease in TNFalpha mRNA level by SYBR green dye based RT-PCR analysis. In kind it is functional, cell-based. Put shortly:
as §3

Assay [24] deals with T1, Acetylcholinesterase. The experiment in a line: Inhibition of human erythrocyte AChE at 100 uM using acetylthiocholine as substrate measured after 5 mins by Ellman's method relative to control. Put shortly: (§4)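 Ellman spectrophotometric assay using cholinesterases from human blood. The 1 ml medium held pH 8 phosphate buffer, DTNB (3.5 mM stock), thiocholine substrate (7 mM stock) and inhibitor. It was preincubated 5 min at 37 °C, then started by adding enzyme. Absorbance increase was read at 412 nm over 5 min intervals against control cuvettes. Each experiment was run twice.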

Assay [25] has as its target T2, Cholinesterase. The experiment in a line: Inhibition of human plasma BuChE at 100 uM using butyrylthiocholine as substrate measured after 5 mins by Ellman's method relative to control. Put shortly: as §4

The source made the active and inactive calls. The rule behind the calls is not given here.

T1 sequence (P22303 whole entry): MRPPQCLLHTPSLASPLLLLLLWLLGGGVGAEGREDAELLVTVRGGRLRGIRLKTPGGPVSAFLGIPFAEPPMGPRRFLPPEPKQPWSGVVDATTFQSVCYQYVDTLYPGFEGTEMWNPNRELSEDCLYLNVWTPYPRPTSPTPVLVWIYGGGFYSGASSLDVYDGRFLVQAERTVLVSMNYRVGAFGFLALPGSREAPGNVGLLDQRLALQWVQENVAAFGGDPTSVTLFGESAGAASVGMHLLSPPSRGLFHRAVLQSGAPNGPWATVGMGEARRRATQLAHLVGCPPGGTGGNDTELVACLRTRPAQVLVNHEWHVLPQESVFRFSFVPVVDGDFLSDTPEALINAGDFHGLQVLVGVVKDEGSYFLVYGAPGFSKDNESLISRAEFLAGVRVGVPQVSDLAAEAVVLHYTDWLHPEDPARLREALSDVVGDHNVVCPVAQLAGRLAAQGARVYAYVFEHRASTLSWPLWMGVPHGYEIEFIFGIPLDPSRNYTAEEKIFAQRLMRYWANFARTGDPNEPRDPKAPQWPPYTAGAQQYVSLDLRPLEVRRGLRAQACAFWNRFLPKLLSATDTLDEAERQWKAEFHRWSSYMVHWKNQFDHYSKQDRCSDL
T2 sequence (P06276 whole entry): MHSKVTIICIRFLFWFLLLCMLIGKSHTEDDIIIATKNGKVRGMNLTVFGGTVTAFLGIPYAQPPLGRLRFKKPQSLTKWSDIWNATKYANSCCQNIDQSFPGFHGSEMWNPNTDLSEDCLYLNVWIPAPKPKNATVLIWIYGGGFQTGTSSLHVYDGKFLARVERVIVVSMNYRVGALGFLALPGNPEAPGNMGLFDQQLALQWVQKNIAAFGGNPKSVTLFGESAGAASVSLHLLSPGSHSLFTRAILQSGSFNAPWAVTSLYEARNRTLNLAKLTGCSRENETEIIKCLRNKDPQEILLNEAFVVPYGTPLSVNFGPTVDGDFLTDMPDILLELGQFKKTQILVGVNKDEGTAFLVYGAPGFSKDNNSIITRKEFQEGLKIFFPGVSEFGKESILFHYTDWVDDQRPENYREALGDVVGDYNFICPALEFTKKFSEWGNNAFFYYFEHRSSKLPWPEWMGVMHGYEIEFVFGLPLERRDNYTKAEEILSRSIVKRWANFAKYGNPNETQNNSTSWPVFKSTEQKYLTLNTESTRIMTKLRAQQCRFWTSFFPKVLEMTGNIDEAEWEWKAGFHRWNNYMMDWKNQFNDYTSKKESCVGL

By IC50 is commonly meant the midpoint of a concentration-inhibition curve. Turning to `COc1cc2c(cc1OC)C(=O)/C(=C/c1ccc(N3CC[N+](C)(Cc4ccccc4Br)CC3)cc1)C2`, the IC50 in assay [1] worked out at 540 nM; in assay [2], 1400 nM. Also, the Ratio IC50 in assay [3] came to 0.38.

Take `COc1cc2c(cc1OC)C(=O)/C(=C/c1ccc(N3CC[N+](C)(Cc4cccc(Br)c4)CC3)cc1)C2`: the IC50 was found to be 1990 nM in assay [1] and 650 nM in assay [2]. In assay [3], the Ratio IC50 was found to be 3.06.

The term Ki denotes the dissociation constant of the complex between target and ligand, obtained from inhibition or displacement. Take `COc1cc2c(cc1OC)C(=O)/C(=C/c1ccc(N3CC[N+](C)(Cc4cccc(Cl)c4)CC3)cc1)C2.[Br-]`: the half-maximal inhibitory concentration (IC50) was 320 nM in [1]; 430 nM in assay [2]; 1520 nM in assay [6]; 1230 nM in [7]; 1980 nM in [8]. Further, the Ratio IC50 in assay [3] was determined as 0.74. Moreover, the Ki in assay [4] was 500 nM; in [5], 1000 nM. In addition, the Kinact in assay [5] amounted to 0.5 µM. Further, the Activity result in [9] is “Dose-dependent effect”; in [14] it was “Dose-dependent effect”; in assay [15], “Dose-dependent effect”; in assay [16], “Dose-dependent effect”; in [17] it was 40.4%; in [18], “Dose-dependent effect”. The Activity in [19] is 16.6%; in [20], 27.5%; in assay [22], “Dose-dependent effect”; in [23] it was “Dose-dependent effect”. Also, the Activity_index in [10] came to 50; in [11], 35. Further, the Flu intensity stood at 51 in [12] and 38 in assay [13]. In addition, the result in assay [21] was Active.

A word on the inhibition: it is the drop in the measured response relative to a control, in per cent. With `COc1cc2c(cc1OC)C(=O)/C(=C/c1ccc(OCCCCBr)cc1)C2`, the inhibition is 27.8% in [24] and 0% in assay [25].

`COc1cc2c(cc1OC)C(=O)/C(=C/c1ccc(N3CC[N+](C)(Cc4ccccn4)CC3)cc1)C2`: the IC50 in [1] was found to be 380 nM; in assay [2], 3240 nM. Besides, the Ratio IC50 in assay [3] turned out to be 0.12.

Consider `COc1cc2c(cc1OC)C(=O)/C(=C/c1ccc(N3CC[N+](C)(Cc4ccc(Br)cc4)CC3)cc1)C2`, for which the figures for the IC50 in assay [1] and in assay [2] were 2550 nM and 4600 nM, respectively. Moreover, the Ratio IC50 in assay [3] turned out to be 0.55.

With `COc1cc2c(cc1OC)C(=O)/C(=C/c1ccc(N3CC[N+](C)(CCO)CC3)cc1)C2`, the IC50 in assay [1] is 1100 nM; in [2] it was 6480 nM. Besides, in assay [3], the Ratio IC50 was determined as 0.17.

Consider `CCC[N+]1(C)CCN(c2ccc(/C=C3\Cc4cc(OC)c(OC)cc4C3=O)cc2)CC1`, for which the IC50 in [1] was 2150 nM; in [2], 20200 nM. Also, the Ratio IC50 in [3] turned out to be 0.11.

Values taken from ChEMBL document CHEMBL4765271, “Design, synthesis and biological evaluation of 2,3-dihydro-5,6-dimethoxy-1H-inden-1-one and piperazinium salt hybrid derivatives as hAChE and hBuChE enzyme inhibitors” (Eur J Med Chem, 2020).
